The text below walks through data of ChEMBL document CHEMBL1150310, “Development of novel water-soluble photocleavable protective group and its application for design of photoresponsive paclitaxel prodrugs” (Bioorg Med Chem, 2008).

Holding throughout (assay type): physicochemical
A short description of data set [1]: Photostability in phosphate-buffered saline assessed as paclitaxel release at pH 7.4 after 4 mins of irradiation with UV laser of 355 nm, 10 Hzm 5 mJ irradiation. Particulars: buffer, pH 7.4, 4 min. Summed up:
(§1)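 The conversion profile was measured in 10 mM PBS (pH 7.4) under pulsed UV laser irradiation (355 nm, 10 Hz, 5 mJ). The released isotaxel then undergoes spontaneous O–N intramolecular acyl migration to give paclitaxel.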

Data set [2] in a line: Photostability in phosphate-buffered saline assessed as paclitaxel release at pH 7.4 after 4 mins of irradiation with UV light of 365 nm, 6W irradiation. Conditions: buffer, pH 7.4, 4 min. Summed up:
(§2)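 Prodrug, coumarin or parent drug, as a 2 mM DMSO stock, was diluted 3:297 into 10 mM PBS (pH 7.4). It was irradiated at room temperature with a 365 nm, 6 W UV lamp, and conversion was followed by HPLC.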

The nature of data set [3]: Stability in phosphate-buffered saline at pH 7.4 at 4 degC after 1 month. Conditions: buffer, pH 7.4, 730.5 h.
The nature of data set [4]: Photostability in phosphate-buffered saline assessed as paclitaxel release at pH 7.4 after irradiation with UV laser of 355 nm, 10 Hzm 5 mJ irradiation. Conditions: buffer. Summed up:
as §1

Data set [5] can be described thus: Stability in solid state at -20 degC after 4 months. Particulars: 2922 h.
A short description of data set [6]: Solubility in water at 15 degC. Conditions: in the assay text read “25 degC” for “15 degC”. Put shortly:
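The filtrate of the aqueous preparation was analysed by RP-HPLC. Water solubility was quantified against a calibration curve built from standard solutions of known prodrug amounts.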

Data set [7] can be described thus: Photostability in phosphate-buffered saline assessed as 7-[Bis-[2-[[2-(dimethylamino)ethyl]amino]-2-oxoethyl]amino]-4-(hydroxymethyl) coumarin hydrochloride release at pH 7.4 after 1 hr of irradiation with UV light of 365 nm, 6W irradiation. Particulars: buffer, pH 7.4, 1 h. Summed up: as §2

≈ marks a conversion by molar mass, not a printed value.

As to `CC(=O)O[C@H]1C(=O)[C@@]2(C)[C@H]([C@H](OC(=O)c3ccccc3)[C@]3(O)C[C@H](OC(=O)[C@H](OC(=O)c4ccccc4)[C@@H](NC(=O)OCc4cc(=O)oc5cc(N(CC(=O)NCCN(C)C)CC(=O)NCCN(C)C)ccc45)c4ccccc4)C(C)=C1C3(C)C)[C@]1(OC(C)=O)CO[C@@H]1C[C@@H]2O.Cl`, the Activity in data set [1] is listed as 24%; in data set [2], 69%; in data set [7], 11%. For the same molecule, the Stability result in data set [3] and in data set [5] was “Stable” throughout. In addition, in data set [4], the t1/2 is 15.1 min. The solubility in data set [6] was > 100000 µg/mL.

Turning to `CC(=O)O[C@H]1C(=O)[C@@]2(C)[C@H]([C@H](OC(=O)c3ccccc3)[C@]3(O)C[C@H](OC(=O)[C@H](OC(=O)c4ccccc4)[C@@H](N)c4ccccc4)C(C)=C1C3(C)C)[C@]1(OC(C)=O)CO[C@@H]1C[C@@H]2O` [ISOTAXEL], the concentration in solution in data set [6] (solubility) came to 450 µg/mL (≈ 527 µM).
